TNAP act hiacc = TNAP (human) activation, high acceptor | purified TNAP, CDP-star luminescence, 1 M DEA, 30 min; stronger effect = higher value; 0 = EDTA background, 1 = DMSO-only activity | activation factor at 20 µM | 200,000 tested, under 10 active;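 active = activation factor at least 2 at 20 µM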
Target sequence (P05186 whole entry, looked up): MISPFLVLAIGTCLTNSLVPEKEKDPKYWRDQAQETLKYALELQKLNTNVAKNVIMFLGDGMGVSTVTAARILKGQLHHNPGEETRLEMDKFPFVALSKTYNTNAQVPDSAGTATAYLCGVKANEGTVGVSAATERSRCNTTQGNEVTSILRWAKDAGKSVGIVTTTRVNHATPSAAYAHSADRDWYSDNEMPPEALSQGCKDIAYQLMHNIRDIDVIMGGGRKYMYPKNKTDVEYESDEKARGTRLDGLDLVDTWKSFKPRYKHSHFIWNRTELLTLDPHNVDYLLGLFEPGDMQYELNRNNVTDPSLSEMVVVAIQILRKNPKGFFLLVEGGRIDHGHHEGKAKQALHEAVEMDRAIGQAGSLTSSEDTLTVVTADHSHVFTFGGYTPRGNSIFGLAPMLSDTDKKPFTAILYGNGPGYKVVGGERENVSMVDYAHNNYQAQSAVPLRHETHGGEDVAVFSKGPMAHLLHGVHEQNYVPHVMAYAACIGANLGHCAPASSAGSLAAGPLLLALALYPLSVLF
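Assay system: human TNAP; Input: enzyme diluted 1/800 final; Reagent: CDP-star luminogenic substrate at 100 µM final; Timing: 30 min, room temperature; Signal: luminescence; Evaluation: TNAP activation factor scaled between EDTA and DMSO control wells.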
TNAP inh hi DEA = inhibitors of human TNAP at high phosphate acceptor concentration | purified TNAP, CDP-star luminescence, 1 M DEA | P05186 | 200,000 tested, 0.03% active | inhibition, % at 20 µM | AID 1135;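 active = over 50% inhibition of tissue-nonspecific alkaline phosphatase at 20 µM in the single-dose screen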;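 also: plate controls were DMSO wells for no effect and EDTA-quenched wells as full inhibition for full effect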
Lmaj promast = inhibitors of Leishmania major promastigote growth; 200,000 tested, 9% active; inhibition, % at 10 µM; Leishmania major promastigotes, resazurin fluorescence viability; AID 1063; in the data active = inhibition above about 50%;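 also: promastigotes grown with compound for 44 hours at 28 °C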
bCat KO growth = beta-catenin-lacking colon tumor cell growth suppression; HCT116 beta-catenin knockout viability, CellTiter-Glo, 60 h; stronger effect = lower value; viability, % at 10 µM; 140,000 tested, 1.5% active; AID 818;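 active = viability at or under a set limit, the compound median less 4 SD, cut at about 6% in these data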;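 also: 0% = Hyamine 1622 control at 20 µM and 100% = untreated cell control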
PTEN del growth = growth suppressors of cells with PTEN tumor suppressor deletion; viability, % at 10 µM; 140,000 tested, 1.2% active; HCT116 PTEN-null viability, CellTiter-Glo, 60 h; stronger effect = lower value;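 active = viability at or below a set limit, 4 SD under the median of all tested compounds, cut at about 3.7% in these data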;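 also: PTEN knockout HCT116 line with beta catenin targeted HCT116 as companion control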
TNAP inh no acc = inhibitors of human TNAP without phosphate acceptor | P05186 | inhibition, % at 20 µM | AID 1012 | purified TNAP, CDP-star luminescence, 30 min | 200,000 tested, 0.26% active;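 active = tissue-nonspecific alkaline phosphatase inhibition above about 50% at 20 µM in the single-dose screen, limit read from the data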;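 also: 0% = DMSO negative control and 100% = EDTA positive control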
* marks the source's active call; other numbers are inactive results. The list is not random: actives were taken first. Their share in the collection is about 9.6%.

Cc1ccc(NC(=O)c2ccc3ccccc3n2)cc1S(=O)(=O)N1CCOCC1 was read as TNAP act hiacc 1, TNAP inh hi DEA -2.8, Lmaj promast -9.0 and TNAP inh no acc 7.9.
Screening Cc1ccc2c(c1)C(c1ccc(F)cc1)N(C(=O)C1CC1)CC(=O)N2 (stereo unspecified) returned TNAP act hiacc 1.1, TNAP inh hi DEA -5.5, Lmaj promast 4.9, bCat KO growth 79.5, PTEN del growth 70.8 and TNAP inh no acc -12.6.
For CCN(CC)c1ccc(NC(=O)CSc2nc3ccccc3c(=O)n2-c2cc(S(=O)(=O)N(C)C)ccc2C)cc1 the results were TNAP act hiacc 1, TNAP inh hi DEA -1.1, Lmaj promast 99.4*, bCat KO growth 89.8, PTEN del growth 99.8 and TNAP inh no acc -3.1.
Screening COc1ccc(C(C)=O)cc1COc1nc(C)nc2ccccc12 returned TNAP act hiacc 1, TNAP inh hi DEA -3.7, Lmaj promast -0.3 and TNAP inh no acc -19.6.
For O=[N+]([O-])c1ccc(/C=N/n2c(-c3cccnc3)n[nH]c2=S)cc1 the results were TNAP act hiacc 0.9, TNAP inh hi DEA 5.2, Lmaj promast -3.0, bCat KO growth 90.3, PTEN del growth 92.7 and TNAP inh no acc 24.4.
Screening COc1cc(C2NC(=O)NC(c3ccccc3)=C2C(C)=O)c(Cl)cc1OCC(=O)O (stereo unspecified) returned TNAP act hiacc 1, TNAP inh hi DEA -2.2, Lmaj promast -4.2 and TNAP inh no acc -4.2.
Cc1c(-c2ccc(F)cc2)[n+](=O)c2c(n1[O-])CCCCC2 was read as TNAP act hiacc 1.1, TNAP inh hi DEA -5.1, Lmaj promast -9.5, bCat KO growth 93.1, PTEN del growth 102.3 and TNAP inh no acc -6.4.
O=C(Nc1cccc(C(F)(F)F)c1)Nc1ccc(N2CCCC2)c(S(=O)(=O)Nc2ccccc2Cl)c1 was read as TNAP act hiacc 1, TNAP inh hi DEA -4.2, Lmaj promast 100.3*, bCat KO growth 1.5*, PTEN del growth 1.5* and TNAP inh no acc -20.5.
Screening CCc1ccccc1NC(=O)CN(C)C(=O)CSc1nnc(Nc2ccc(C)cc2)s1 returned TNAP act hiacc 1, TNAP inh hi DEA 2.2, Lmaj promast 72.2*, bCat KO growth 88.1, PTEN del growth 93.5 and TNAP inh no acc -9.0.
`Cn1c(SCC(=O)N2CCCC2=O)nnc1-c1ccccc1F` gave TNAP act hiacc 1, TNAP inh hi DEA 0.3, Lmaj promast -8.1 and TNAP inh no acc -2.0.
For COC(=O)CCS(=O)(=O)c1nc(-c2ccccc2)cc(C(F)(F)F)n1 the results were TNAP act hiacc 1, TNAP inh hi DEA -0.7, Lmaj promast 3.3, bCat KO growth 87.8, PTEN del growth 84.0 and TNAP inh no acc -1.0.
CCN1CCN(c2ccc(NC(=O)c3cccc(OCc4ccccc4)c3)cc2)CC1 was read as TNAP act hiacc 1, TNAP inh hi DEA -4.1, Lmaj promast -1.7, bCat KO growth 7.6, PTEN del growth 3.5* and TNAP inh no acc -0.9.
`S=C1SCN(Cc2cccnc2)CN1Cc1ccccc1` gave TNAP act hiacc 1.1, TNAP inh hi DEA -5.1, Lmaj promast 71.9* and TNAP inh no acc -11.0.
CCN(CC)S(=O)(=O)c1ccc(OC)c(NC(=O)c2cc([N+](=O)[O-])ccc2Cl)c1 was read as TNAP act hiacc 1, TNAP inh hi DEA 0.6, Lmaj promast 1.8, bCat KO growth 89.7, PTEN del growth 92.8 and TNAP inh no acc -2.6.
`N#C/C(=C\c1cc2ccccc2nc1N1CCCCC1)C(N)=O` gave TNAP act hiacc 1, TNAP inh hi DEA 1.5, Lmaj promast 75.6*, bCat KO growth 47.1, PTEN del growth 38.0 and TNAP inh no acc -15.8.
For Cn1cc(CN2CCN(Cc3ccccc3)CC2)c(-c2cccc(Cl)c2)n1 the results were TNAP act hiacc 1, TNAP inh hi DEA -1.0, Lmaj promast 14.0 and TNAP inh no acc -3.2.
Screening Cc1ccc(S(=O)(=O)NCCC(=O)NCc2ccco2)cc1 returned TNAP act hiacc 1, TNAP inh hi DEA -1.4, Lmaj promast -5.6, bCat KO growth 83.0, PTEN del growth 94.0 and TNAP inh no acc -10.4.
`Cc1ccc(C)c(NC(=O)c2ccccc2Sc2ccc([N+](=O)[O-])cc2Cl)c1` gave TNAP act hiacc 1, TNAP inh hi DEA -0.5, Lmaj promast 96.1*, bCat KO growth 62.0, PTEN del growth 56.4 and TNAP inh no acc -4.6.
For NC(=O)N/N=C\c1cc(Br)ccc1O the results were TNAP act hiacc 1, TNAP inh hi DEA 1.7, Lmaj promast -11.7, bCat KO growth 77.3, PTEN del growth 73.0 and TNAP inh no acc -5.4.
Screening COC(=O)C1=C(C)N(c2cc(C)cc(C)c2)/C(=C/c2ccco2)C1=O returned TNAP act hiacc 0.9, TNAP inh hi DEA 11.4, Lmaj promast 47.9 and TNAP inh no acc 6.9.
For O=[N+]([O-])c1ccc(N2CCN(S(=O)(=O)c3ccccc3[N+](=O)[O-])CC2)cc1NCc1cccnc1 the results were TNAP act hiacc 0.9, TNAP inh hi DEA 8.8, Lmaj promast 67.7*, bCat KO growth 80.2, PTEN del growth 90.3 and TNAP inh no acc 7.3.
COc1ccc(CCCC(=O)N/N=C/c2cccc(OC)c2O)cc1C was read as TNAP act hiacc 1, TNAP inh hi DEA 4.8, Lmaj promast 97.9*, bCat KO growth 9.6, PTEN del growth 9.1 and TNAP inh no acc -18.6.
Screening Cn1cc(CN2CCC(O)CC2)c(-c2ccc(Oc3ccccc3)cc2)n1 returned TNAP act hiacc 1, TNAP inh hi DEA -4.2, Lmaj promast 81.0* and TNAP inh no acc -4.5.
COc1ccccc1Nc1nc(-c2sc(NC(=O)c3ccco3)nc2C)cs1 was read as TNAP act hiacc 1, TNAP inh hi DEA -2.8, Lmaj promast 99.7*, bCat KO growth 47.2, PTEN del growth 55.9 and TNAP inh no acc 0.7.
`COc1ccc(-c2cc(-c3ccc(C)cc3)nc(SCc3nnc(-c4ccccc4)o3)c2C#N)cc1OC` gave TNAP act hiacc 1.1, TNAP inh hi DEA -5.9, Lmaj promast 21.5, bCat KO growth 1.5*, PTEN del growth 1.3* and TNAP inh no acc -13.9.
For COc1cccc(NC(=S)NN=C2CCCCCC2)c1 the results were TNAP act hiacc 1, TNAP inh hi DEA -4.2, Lmaj promast 46.6 and TNAP inh no acc -25.6.
Screening COc1ccc(-c2nc(C(N)=O)c3[nH]c(=O)n(-c4cccc(Cl)c4)c3n2)cc1OC returned TNAP act hiacc 1, TNAP inh hi DEA 1.4, Lmaj promast 60.2*, bCat KO growth 6.6, PTEN del growth 2.3* and TNAP inh no acc -39.1.
Screening Cc1cc(C)nc(SCc2ccc(C(=O)N/N=C/c3ccncc3)cc2)n1 returned TNAP act hiacc 1, TNAP inh hi DEA 3.1, Lmaj promast 1.6 and TNAP inh no acc 4.1.
For CCOC(=O)c1ccc(NC(=O)C2CCN(S(=O)(=O)c3ccccc3)CC2)cc1 the results were Lmaj promast 12.8.

Assay outcomes (PubChem BioAssay)
